Columns and labels:
[1] = test system: collagen-induced arthritis (CIA) rats; assay: Histological evaluation of ankle joints of CIA rats; type: in vivo, female Lewis rats; conditions: 10 mg/kg intragastrically daily, 21 days
Method in brief: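 CIA was induced in female Lewis rats (150 ± 10 g, 6 weeks) by s.c. injection of bovine type II collagen emulsified in complete Freund's adjuvant (400 μg collagen), then boosted 7 days later with collagen in incomplete adjuvant. Oral test compound was given in 0.5% CMC for 21 days (n = 7). Right ankles were fixed, decalcified, paraffin-embedded, and stained with H&E and safranin O–fast green. Sections were given a Mankin score (5 grades) over multiple fields. Groups were compared by Mann–Whitney U or ANOVA.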

[2] = In vivo pharmacokinetics, plasma concentration by HPLC; design: species or system female Lewis rats; conditions: female, Lewis, rat, po, 10 mg/kg
Method in brief: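 Healthy female Lewis rats (150 ± 10 g, 6 weeks) received a single oral 10 mg/kg dose of test compound suspended in 0.5% sodium CMC in water. Heparinized blood was drawn at 10 and 30 min and at 1, 2, 3, 4, 6, 8, 12, 18 and 24 h. Plasma drug was measured by HPLC, and parameters were calculated from the concentration–time curve.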

IL-1β = assay: ELISA of IL-1β in serum and synovial homogenate supernatant of CIA rats; type: in vivo, female Lewis rats; conditions: 10 mg/kg intragastrically daily, 21 days
Method in brief: (§1)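 Female Lewis rats; CIA from bovine type II collagen in complete Freund's adjuvant (400 μg collagen s.c.), boosted day 7 with incomplete adjuvant. Test compound in 0.5% CMC, 10 mg/kg intragastric daily, 21 days; n = 7, untreated CIA and healthy controls. Serum from canthus blood (300 × g, 10 min) and synovial homogenate supernatant (PBS, protease inhibitors) assayed by high-sensitivity ELISA; mean ± SD.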

[3] = cited from earlier work
TNF-α = assay: ELISA of TNF-α in serum and synovial homogenate supernatant of CIA rats; type: in vivo, female Lewis rats; conditions: 10 mg/kg intragastrically daily, 21 days
Method in brief: as §1

RA-FLS [4] = assay: Transwell migration assay; type: cell-based, human; conditions: 320 μg/mL, 48 hrs
Method in brief: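 RA-FLS (3×10³ cells/100 μL) in serum-free medium were placed in the upper chamber of 8-μm transwells with test compound (40–320 μg/mL). The lower chamber held 10% FBS as chemoattractant. After 48 h at 37°C, non-migrated cells were swabbed off. Underside cells were fixed in 4% paraformaldehyde for 30 min at room temperature, stained with 0.1% crystal violet, and counted in 5 random fields; three independent experiments.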

RA-FLS [5] = assay: MTS cell proliferation assay; type: cell-based, human; conditions: 48 hr
Method in brief: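 Primary RA-FLS were grown from explants of patients' synovial tissue in DMEM/20% FBS and used at passages 3–6. Cells were seeded at 3×10³ cells/100 μL and allowed to adhere overnight. They were exposed for 48 h to test compound at 40, 80, 160 or 320 μg/mL in 10% FBS high-glucose DMEM, alongside medium, PBS or blank-gel controls. After MTS for 2 h, absorbance was read at 490 nm, with six replicate wells per group.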

[6] = In vitro drug release / dissolution in PBS buffer; type: physicochemical; conditions: PBS 150 mM, pH 7.4, 37°C, 72 hrs
Method in brief: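 Release was by dialysis (3500 MWCO bag) into 20 mL PBS. Test powder (1.0 mg) was dispersed in 5 mL PBS at 37°C, or loaded hydrogel (250 μL) was placed in the bag. At set times 3 mL of outer buffer was withdrawn and replaced with fresh buffer. IGUR was quantified by UV absorbance at 309 nm.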

[7] = test system: collagen-induced arthritis (CIA) rats; assay: Therapeutic efficacy in collagen-induced arthritis; type: in vivo, female Lewis rats; conditions: 10 mg/kg intragastrically daily
Method in brief: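 Female Lewis rats (150 ± 10 g, 6 weeks) given bovine type II collagen in complete Freund's adjuvant (400 μg collagen s.c.), reboosted day 7 with incomplete adjuvant. Test compound in 0.5% CMC, 10 mg/kg intragastric daily for 21 days; n = 7 per group, untreated CIA and healthy rats as controls. Every 3 days, two researchers record weight, ankle diameter and arthritis index (each paw 0–4, maximum 16).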

RA-FLS [8] = assay: Matrigel transwell invasion assay; type: cell-based, human; conditions: 320 μg/mL, 48 hrs
Method in brief: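 Transwell inserts were coated with Matrigel diluted in cold serum-free medium (medium:Matrigel 5:1) and incubated overnight. RA-FLS (3×10³ cells/100 μL) in serum-free medium plus test compound (40–320 μg/mL) were placed above 10% FBS for 48 h at 37°C. Invaded cells were fixed in 4% paraformaldehyde, stained with crystal violet, and counted in 5 random fields; three independent replicates.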

IL-6 = assay: ELISA of IL-6 in serum and synovial homogenate supernatant of CIA rats; type: in vivo, female Lewis rats; conditions: 10 mg/kg intragastrically daily, 21 days
Method in brief: as §1

Question: What does the source list for CS(=O)(=O)Nc1cc2occ(NC=O)c(=O)c2cc1Oc1ccccc1 [raw IGUR, Iguratimod]?
Answer: H&E histology of ankle joints vs CIA group [1]: less infiltration of inflammatory cells in the synovial tissue and no obvious bone erosion; Mankin's score vs CIA group ([1]; P < 0.05): significantly lower; synovitis score vs CIA group ([1]; P < 0.05): significantly lower; area of ankle cartilage vs CIA group ([1]; saffron O-fixing green staining, Image J, P < 0.05): increased significantly; AUC(0-t) [2]: 111 µg·h/mL; Cmax [2]: 12700 ng/mL; half-life [2]: 3.7 h; serum level of IL-1β vs CIA group (IL-1β): significantly lower than those in the CIA group; solubility in aqueous solvents [3]: practically insoluble; serum level of TNF-α vs CIA group (TNF-α): significantly lower than those in the CIA group; relative cell migration ratio (RA-FLS [4]): 44.69 ± 1.58%; relative cell proliferation ratio (RA-FLS [5]; 160 μg/mL): 83.72 ± 1.41%; relative cell proliferation ratio (RA-FLS [5]; 320 μg/mL): 80.73 ± 2.14%; dissolution rate (dissolved/released IGUR) [6]: 28.65%; body weight vs CIA group ([7]; 13th day of administration): significantly higher than in the CIA group; AI scores vs CIA group ([7]; 16th day of administration): significantly lower than in the CIA group; relative cell invasion ratio (RA-FLS [8]): 44.59 ± 2.24%; serum level of IL-6 vs CIA group (IL-6): significantly lower than those in the CIA group

— publication PMC6847989 (International Journal of Nanomedicine, 2019)
